Assay results published in ChEMBL document CHEMBL1629526, “4-[1-(Substituted aryl/alkyl carbonyl)-benzoimidazol-2-yl]-benzenesulfonic acids: synthesis, antimicrobial activity, QSAR studies, and antiviral evaluation” (Eur J Med Chem, 2010).
Converted amounts (≈) assume the structure as drawn.

Key:
Influenza A virus [1] = assay: Antiviral activity against Influenza A H1N1 virus subtype infected in MDCK cells assessed as inhibition of virus induced cytopathicity by visual scoring of CPE; format: functional, organism-based
Influenza B virus [2] = assay: Antiviral activity against Influenza B virus infected in MDCK cells assessed as inhibition of virus induced cytopathicity after 2 to 4 days by MTS assay; format: functional, organism-based
Influenza A virus [3] = assay: Antiviral activity against Influenza A H3N2 virus subtype infected in MDCK cells assessed as inhibition of virus induced cytopathicity after 2 to 4 days by MTS assay; format: functional, organism-based
[4] = Cytotoxicity against MDCK cells assessed as cell viability by MTS assay; format: cell-based, Canis lupus familiaris; conditions: dog, MDCK cells
Outline: (§1)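 Uninfected cultures were run in parallel with the antiviral assays. Viability was read by colorimetric formazan MTS assay.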

[5] = Cytotoxicity against MDCK cells assessed as altered cell morphology; format: cell-based, Canis lupus familiaris; conditions: dog
Outline: (§2)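 Uninfected cell cultures run alongside the antiviral assays, exposed to serial compound dilutions and incubated at 37 °C for 2–4 days. Toxicity was scored microscopically and reported as the minimum cytotoxic concentration (MCC), the lowest concentration causing a detectable change in normal cell morphology.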

Influenza A virus [6] = assay: Antiviral activity against Influenza A H1N1 virus subtype infected in MDCK cells assessed as inhibition of virus induced cytopathicity after 2 to 4 days by MTS assay; format: functional, organism-based
Influenza B virus [7] = assay: Antiviral activity against Influenza B virus infected in MDCK cells assessed as inhibition of virus induced cytopathicity by visual scoring of CPE; format: functional, organism-based
Influenza A virus [8] = assay: Antiviral activity against Influenza A H3N2 virus subtype infected in MDCK cells assessed as inhibition of virus induced cytopathicity by visual scoring of CPE; format: functional, organism-based
[9] = Cytotoxicity against human HeLa cells assessed as altered cell morphology; format: cell-based; outline: as §2
[10] = Cytotoxicity against african green monkey Vero cells assessed as altered cell morphology; format: cell-based; conditions: chlorocebus sabaeus; outline: as §2
Coxsackievirus B4 [11] = assay: Antiviral activity against coxsackievirus B4 infected in human HeLa cells assessed as inhibition of virus induced cytopathicity after 2 to 4 days by MTS assay; format: functional, organism-based; conditions: Enterovirus B
[12] = test system: Respiratory syncytial virus; assay: Antiviral activity against Respiratory syncytial virus infected in human HeLa cells assessed as inhibition of virus induced cytopathicity after 2 to 4 days by MTS assay; format: functional, organism-based
[13] = Cytotoxicity against human HeLa cells assessed as cell viability by MTS assay; format: cell-based; conditions: HeLa cells; outline: as §1
[14] = test system: Vesicular stomatitis virus; assay: Antiviral activity against Vesicular stomatitis virus infected in human HeLa cells assessed as inhibition of virus induced cytopathicity after 2 to 4 days by MTS assay; format: functional, organism-based
[15] = test system: Vesicular stomatitis virus; assay: Antiviral activity against Vesicular stomatitis virus infected in HEL cells assessed as inhibition of virus induced cytopathicity after 2 to 4 days by MTS assay; format: functional, organism-based
[16] = test system: Mammalian orthoreovirus 1; assay: Antiviral activity against Reovirus 1 virus infected in african green monkey Vero cells assessed as inhibition of virus induced cytopathicity after 2 to 4 days by MTS assay; format: functional, organism-based; conditions: Mammalian orthoreovirus 1, Vero
Human alphaherpesvirus 1 [17] = assay: Antiviral activity against thymidine kinase deficient acyclovir-resistant Herpes simplex virus 1 KOS infected in HEL cells assessed as inhibition of virus induced cytopathicity after 2 to 4 days by MTS assay; format: functional, organism-based; conditions: Human alphaherpesvirus 1, KOS
Vaccinia virus = assay: Antiviral activity against Vaccinia virus infected in HEL cells assessed as inhibition of virus induced cytopathicity after 2 to 4 days by MTS assay; format: functional, organism-based; conditions: Orthopoxvirus vaccinia
Human alphaherpesvirus 1 [18] = assay: Antiviral activity against Herpes simplex virus 1 KOS infected in HEL cells assessed as inhibition of virus induced cytopathicity after 2 to 4 days by MTS assay; format: functional, organism-based; conditions: Human alphaherpesvirus 1, KOS
Coxsackievirus B4 [19] = assay: Antiviral activity against coxsackievirus B4 infected in human HeLa cells assessed as inhibition of virus induced cytopathicity by visual scoring of CPE; format: functional, organism-based; conditions: Enterovirus B
Human alphaherpesvirus 2 = assay: Antiviral activity against Herpes simplex virus 2 G infected in HEL cells assessed as inhibition of virus induced cytopathicity after 2 to 4 days by MTS assay; format: functional, organism-based; conditions: Human alphaherpesvirus 2, strain G
[20] = Cytotoxicity against human HEL cells assessed as altered cell morphology; format: cell-based; outline: as §2
[21] = test system: Vesicular stomatitis virus; assay: Antiviral activity against Vesicular stomatitis virus infected in human HeLa cells assessed as inhibition of virus induced cytopathicity by visual scoring of CPE; format: functional, organism-based
[22] = test system: Respiratory syncytial virus; assay: Antiviral activity against Respiratory syncytial virus infected in human HeLa cells assessed as inhibition of virus induced cytopathicity by visual scoring of CPE; format: functional, organism-based
Punta Toro virus = assay: Antiviral activity against Punta Toro virus infected in african green monkey Vero cells assessed as inhibition of virus induced cytopathicity after 2 to 4 days by MTS assay; format: functional, organism-based
Human respirovirus 3 = assay: Antiviral activity against parainfluenza-3 virus infected in african green monkey Vero cells assessed as inhibition of virus induced cytopathicity after 2 to 4 days by MTS assay; format: functional, organism-based; conditions: Human respirovirus 3, Vero
Coxsackievirus B4 [23] = assay: Antiviral activity against Coxsackie virus B4 infected in african green monkey Vero cells assessed as inhibition of virus induced cytopathicity after 2 to 4 days by MTS assay; format: functional, organism-based; conditions: Enterovirus B

SMILES | EC50 (Influenza A virus [1]) [µg/mL] | EC50 (Influenza B virus [2]) [µg/mL] | EC50 (Influenza A virus [3]) [µg/mL] | CC50 [4] [µg/mL] | MCC [5] [µg/mL] | EC50 (Influenza A virus [6]) [µg/mL] | EC50 (Influenza B virus [7]) [µg/mL] | MCC [9] [µg/mL] | MCC [10] [µg/mL] | EC50 (Coxsackievirus B4 [11]) [µg/mL] | EC50 [12] [µg/mL] | CC50 [13] [µg/mL] | other results
NC12CC3CC(CC(C3)C1)C2 [AMANTADINE] | 18 (≈ 119 µM) | > 200 | 0.2 (≈ 1.32 µM) | > 200 | > 200 | 44 (≈ 291 µM) | > 200 | – | – | – | – | – | –
CC(N)C12CC3CC(CC(C3)C1)C2 (stereo not given) [RIMANTADINE] | 4 (≈ 22.3 µM) | > 200 | 0.02 (≈ 0.112 µM) | > 200 | > 200 | 12 (≈ 66.9 µM) | > 200 | – | – | – | – | – | EC50 (Influenza A virus [8]): 0.03 µg/mL (≈ 0.167 µM)
Nc1ncnc2c1ncn2C[C@H](O)CO [(S)-DHPA] | – | – | – | – | – | – | – | > 250 | > 250 | > 250 | > 250 | > 250 | EC50 [14]: > 250 µg/mL
NC(=O)c1ncn([C@@H]2O[C@H](CO)[C@@H](O)[C@H]2O)n1 [RIBAVIRIN] | 9 (≈ 36.9 µM) | 4.3 (≈ 17.6 µM) | 8.4 (≈ 34.4 µM) | – | > 100 | 12 (≈ 49.1 µM) | 7 (≈ 28.7 µM) | > 250 | > 250 | 14 (≈ 57.3 µM) | 2.8 (≈ 11.5 µM) | > 250 | EC50 [15]: > 250 µg/mL; EC50 [16]: 112 µg/mL (≈ 459 µM); EC50 (Human alphaherpesvirus 1 [17]): 2 µg/mL (≈ 8.19 µM); EC50 (Vaccinia virus): 10 µg/mL (≈ 40.9 µM); EC50 (Human alphaherpesvirus 1 [18]): 1 µg/mL (≈ 4.09 µM); EC50 (Coxsackievirus B4 [19]): 50 µg/mL (≈ 205 µM); EC50 (Human alphaherpesvirus 2): 2 µg/mL (≈ 8.19 µM); MCC [20]: > 250 µg/mL; EC50 [21]: 10 µg/mL (≈ 40.9 µM); EC50 [22]: 6 µg/mL (≈ 24.6 µM); EC50 (Punta Toro virus): 112 µg/mL (≈ 459 µM); EC50 (Human respirovirus 3): 95 µg/mL (≈ 389 µM); EC50 (Coxsackievirus B4 [23]): 250 µg/mL (≈ 1020 µM)
